# Laboratory results published in ChEMBL document CHEMBL1137089, “Identification of putative agouti-related protein(87-132)-melanocortin-4 receptor interactions by homology molecular modeling and validation using chimeric peptide ligands” (J Med Chem, 2004).
# *1 amine or outer side, *2 acyl side, *3 side chain or, on linkers, in order; H or OH if unused. Where a SMILES comes first, the peptide text is derived from it. Bridges are numbered along the chain shown (N, C = ends). [ ]: non-standard residue; d: D form. The star is where a group is joined. X4 = O=C(C(=O)[*:2])[C@H](Cc1ccccc1)N[*:1]; X3 = NN[C@@H](Cc1ccc(O)cc1)C(=O)*; Dap = NC[C@H](N)C(=O)O
# Assays:
# [1] = biological target: T1, Melanocortin receptor 4 (Mus musculus, UniProt P56450); test: Inhibitory concentration towards melanocortin MC4 receptor by displacing radioligand [125I]NDP-MSH
# T1 sequence (P56450 whole entry): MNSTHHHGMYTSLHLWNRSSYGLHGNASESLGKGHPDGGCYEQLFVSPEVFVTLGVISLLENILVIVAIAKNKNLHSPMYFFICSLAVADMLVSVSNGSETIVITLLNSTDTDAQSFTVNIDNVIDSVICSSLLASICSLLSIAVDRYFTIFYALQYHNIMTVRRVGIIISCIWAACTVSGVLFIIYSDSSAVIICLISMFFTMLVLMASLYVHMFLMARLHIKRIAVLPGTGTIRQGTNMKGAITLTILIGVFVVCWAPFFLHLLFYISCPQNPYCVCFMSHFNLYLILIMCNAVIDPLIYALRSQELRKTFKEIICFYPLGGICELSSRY
# Outline: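 Whole HEK-293 cells stably expressing the mouse MC4 receptor, plated at 0.3 × 10⁶ cells/well the day before. Cells washed, lysed in NaOH/Triton X-100, and counted by γ-counter. IC50 by nonlinear least-squares fit; duplicate wells, at least two independent experiments, mean ± SD.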
# [2] = biological target: T1, Melanocortin receptor 4; test: Inhibitory concentration towards melanocortin MC4 receptor by displacing radioligand [125I]-hAGRP(87-132)
# [3] = biological target: Melanocortin receptor 3 (Mus musculus, UniProt P33033); test: Effective concentration against mouse Melanocortin 3 receptor; assay type: functional; conditions: for Kb: read-out: pA2 (converted)
# Melanocortin receptor 3, sequence (P33033 whole entry): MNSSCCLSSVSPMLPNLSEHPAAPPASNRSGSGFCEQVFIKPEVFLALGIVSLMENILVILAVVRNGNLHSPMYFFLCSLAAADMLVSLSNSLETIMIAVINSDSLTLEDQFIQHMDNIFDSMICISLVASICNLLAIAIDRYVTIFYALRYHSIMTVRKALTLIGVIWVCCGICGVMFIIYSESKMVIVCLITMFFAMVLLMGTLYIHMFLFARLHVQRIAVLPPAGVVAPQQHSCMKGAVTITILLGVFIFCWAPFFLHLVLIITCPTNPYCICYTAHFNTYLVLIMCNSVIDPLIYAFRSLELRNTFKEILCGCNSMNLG
# Outline: (§1)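 HEK-293 cells stably expressing the mouse melanocortin receptor (G418 selection), transiently transfected with CRE/β-galactosidase reporter. EC50 by nonlinear least-squares fit; SEM from at least three independent experiments.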
# [4] = biological target: Melanocyte-stimulating hormone receptor (Mus musculus, UniProt Q01727); test: Effective concentration against mouse Melanocortin 1 receptor; assay type: functional; outline: as §1
# Melanocyte-stimulating hormone receptor, sequence (Q01727 whole entry): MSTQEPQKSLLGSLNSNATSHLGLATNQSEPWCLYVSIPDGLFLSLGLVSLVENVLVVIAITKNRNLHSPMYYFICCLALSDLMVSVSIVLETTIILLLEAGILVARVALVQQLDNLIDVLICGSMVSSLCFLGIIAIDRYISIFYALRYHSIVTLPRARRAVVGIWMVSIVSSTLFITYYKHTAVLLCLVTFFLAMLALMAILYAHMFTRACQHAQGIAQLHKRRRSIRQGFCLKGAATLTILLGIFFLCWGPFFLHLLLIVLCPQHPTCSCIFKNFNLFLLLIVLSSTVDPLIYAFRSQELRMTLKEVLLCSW
# [5] = biological target: Melanocortin receptor 5 (Mus musculus, UniProt P41149); test: Effective concentration against mouse Melanocortin 5 receptor; assay type: functional; outline: as §1
# Melanocortin receptor 5, sequence (P41149 whole entry): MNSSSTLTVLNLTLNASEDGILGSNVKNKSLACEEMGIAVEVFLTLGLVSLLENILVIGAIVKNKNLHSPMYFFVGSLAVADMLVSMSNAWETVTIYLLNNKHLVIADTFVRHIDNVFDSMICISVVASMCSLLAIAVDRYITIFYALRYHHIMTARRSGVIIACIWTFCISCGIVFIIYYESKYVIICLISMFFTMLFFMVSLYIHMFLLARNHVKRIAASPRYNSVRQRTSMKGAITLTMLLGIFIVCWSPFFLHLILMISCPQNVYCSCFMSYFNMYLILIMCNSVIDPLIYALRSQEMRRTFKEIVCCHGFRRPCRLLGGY
# [6] = biological target: T1, Melanocortin receptor 4; test: Effective concentration against mouse melanocortin MC4 receptor; assay type: functional; outline: as §1
IC50 [1],IC50 [2],EC50 [4],EC50 [5],EC50 [6],Compound,Kb [3],EC50 [3]
–,0.00548 µM,> 100 µM,–,–,CSCC[C@@H]1NC(=O)[C@H](C)NC(=O)[C@H]([C@@H](C)O)NC(=O)CNC(=O)[C@H](CC(C)C)NC(=O)[C@H](CCCCN)NC(=O)[C@H](CCCN=C(N)N)NC(=O)[C@@H]2CSSSSC[C@@H]3NC(=O)[C@@H]4CCCN4C(=O)[C@H](C(C)C)NC(=O)[C@H](CCC(N)=O)NC(=O)[C@H](CCC(N)=O)NC(=O)CNC(=O)[C@H](CC(C)C)NC(=O)[C@@H]4CSSSSC[C@H](NC(=O)[C@H]([C@@H](C)O)NC(=O)[C@H](C)NC(=O)[C@H](CSSSSC[C@@H](C(=O)N[C@@H](CO)C(=O)N[C@@H](CCCN=C(N)N)C(=O)N[C@H](C(=O)O)[C@@H](C)O)NC(=O)[C@@H]5CCCN5C(=O)[C@H](CC(N)=O)NC1=O)NC(=O)[C@@H]1CCCN1C(=O)[C@H](CC(=O)O)NC(=O)[C@H](CSSSSC[C@H](N)C(=O)N[C@@H](C(C)C)C(=O)N[C@@H](CCCN=C(N)N)C(=O)N[C@@H](CC(C)C)C(=O)N[C@@H](Cc1c[nH]cn1)C(=O)N[C@@H](CCC(=O)O)C(=O)N[C@@H](CO)C(=O)N4)NC3=O)C(=O)N[C@@H](Cc1ccc(O)cc1)C(=O)N[C@H]1CSSSSC[C@H](NC(=O)[C@H](Cc3ccccc3)NC(=O)[C@H](C)NC(=O)[C@H](CC(N)=O)NC(=O)[C@H](Cc3ccccc3)NC(=O)[C@H](Cc3ccccc3)NC(=O)[C@H](CCCN=C(N)N)NC1=O)C(=O)N[C@@H](Cc1ccc(O)cc1)C(=O)N2,0.00126 µM,–
–,–,13.3 µM,> 100 µM,> 100 µM,C[C@@H]1NC(=O)[C@H](CC(N)=O)NC(=O)[C@H](Cc2ccccc2)NC(=O)[C@H](Cc2ccccc2)NC(=O)[C@H](CCCNC(=N)N)NC(=O)[C@H](Cc2c[nH]cn2)NC(=O)[C@@H](NC(=O)[C@@H](N)Cc2ccc(O)cc2)CC(=O)NC[C@@H](C(=O)N[C@@H](Cc2ccc(O)cc2)C(N)=O)NC(=O)[C@H](Cc2ccccc2)NC1=O (H-YDHRFFNAF[Dap]Y-NH2; lactam 2-10),–,–
10.3 µM,7.3 µM,–,–,–,C[C@@H]1NC(=O)[C@H](CC(N)=O)NC(=O)[C@H](Cc2ccccc2)NC(=O)[C@H](CCCNC(=N)N)NC(=O)[C@H](Cc2c[nH]c3ccccc23)NC(=O)[C@@H](NC(=O)[C@@H](N)Cc2ccc(O)cc2)CC(=O)NC[C@@H](C(=O)N[C@@H](Cc2ccc(O)cc2)C(N)=O)NC(=O)[C@H](Cc2ccccc2)NC1=O (H-YDWRFNAF[Dap]Y-NH2; lactam 2-9),–,–
–,> 10 µM,6.12 µM,2.22 µM,15.9 µM,C[C@@H]1NC(=O)[C@H](CC(N)=O)NC(=O)[C@@H](Cc2ccccc2)NC(=O)[C@H](CCCNC(=N)N)NC(=O)[C@H](Cc2c[nH]c3ccccc23)NC(=O)[C@@H](NC(=O)[C@@H](N)Cc2ccc(O)cc2)CC(=O)NC[C@@H](C(=O)N[C@@H](Cc2ccc(O)cc2)C(N)=O)NC(=O)[C@H](Cc2ccccc2)NC1=O (H-YDWR[dF]NAF[Dap]Y-NH2; lactam 2-9),–,–
6.8 µM,3.1 µM,–,–,–,C[C@@H]1NC(=O)[C@H](CC(N)=O)NC(=O)[C@H](Cc2c[nH]c3ccccc23)NC(=O)[C@H](CCCNC(=N)N)NC(=O)[C@@H](Cc2ccccc2)NC(=O)[C@@H](NC(=O)[C@@H](N)Cc2ccc(O)cc2)CC(=O)NC[C@@H](C(=O)N[C@@H](Cc2ccc(O)cc2)C(N)=O)NC(=O)[C@H](Cc2ccccc2)NC1=O (H-YD[dF]RWNAF[Dap]Y-NH2; lactam 2-9),–,–

# Continued, compound first:
Compound,IC50 [1],IC50 [2],EC50 [4],EC50 [5],EC50 [6],Kb [3],EC50 [3]
C[C@@H]1NC(=O)[C@H](CC(N)=O)NC(=O)[C@H](Cc2ccccc2)NC(=O)[C@H](Cc2ccccc2)NC(=O)[C@H](CCCNC(=N)N)NC(=O)[C@@H](NC(=O)[C@@H](N)Cc2ccc(O)cc2)CC(=O)NC[C@@H](C(=O)N[C@@H](Cc2ccc(O)cc2)C(N)=O)NC(=O)[C@H](Cc2ccccc2)NC1=O,4.8 µM,3.2 µM,–,–,–,–,–
C[C@@H]1NC(=O)[C@@H](CC(N)=O)NC(=O)[C@H](Cc2ccccc2)NC(=O)[C@@H](Cc2ccccc2)NC(=O)[C@H](CCCN=C(N)N)NC(=O)[C@@H](NC(=O)[C@@H](N)Cc2ccc(O)cc2)CC(=O)NC[C@@H](C(=O)N[C@@H](Cc2ccc(O)cc2)C(=O)O)NC(=O)[C@@H](Cc2ccccc2)NC1=O,–,–,–,–,–,2 µM,–
C[C@@H]1NC(=O)[C@H](CC(N)=O)NC(=O)[C@H](Cc2c[nH]c3ccccc23)NC(=O)[C@H](CCCNC(=N)N)NC(=O)[C@H](Cc2ccccc2)NC(=O)[C@@H](NC(=O)[C@@H](N)Cc2ccc(O)cc2)CC(=O)NC[C@@H](C(=O)N[C@@H](Cc2ccc(O)cc2)C(N)=O)NC(=O)[C@H](Cc2ccccc2)NC1=O (H-YDFRWNAF[Dap]Y-NH2; lactam 2-9),9.2 µM,4.1 µM,19.7 µM,3.9 µM,13.4 µM,–,–
CNC(=O)C[C@@H]1NC(=O)[C@H](C)NC(=O)[C@H](C)NC(=O)[C@H](C)NC(=O)[C@@H](NC(=O)[C@H](Cc2ccc(O)cc2)NN)CC(=O)NC[C@@H](C(=O)N[C@@H](Cc2ccc(O)cc2)C(N)=O)NC(=O)C(=O)[C@H](Cc2ccccc2)NC(=O)[C@H](C)NC1=O (X3-DAAAD(NHMe)A[X4][Dap]Y-NH2; lactam 1-8),–,–,–,–,–,–,> 100 µM
